Assay results as given in ChEMBL document CHEMBL2424622, “Development of amino-pyrimidine inhibitors of c-Jun N-terminal kinase (JNK): kinase profiling guided optimization of a 1,2,3-benzotriazole lead” (Bioorg Med Chem Lett, 2013).

Tests used:
[1] = molecular target: T1, Ephrin type-A receptor 1 (Homo sapiens) (UniProt P21709); experiment: Competitive binding affinity to EPHA1 (unknown origin) at 10 uM in presence of ATP relative to control
T1 sequence (whole entry): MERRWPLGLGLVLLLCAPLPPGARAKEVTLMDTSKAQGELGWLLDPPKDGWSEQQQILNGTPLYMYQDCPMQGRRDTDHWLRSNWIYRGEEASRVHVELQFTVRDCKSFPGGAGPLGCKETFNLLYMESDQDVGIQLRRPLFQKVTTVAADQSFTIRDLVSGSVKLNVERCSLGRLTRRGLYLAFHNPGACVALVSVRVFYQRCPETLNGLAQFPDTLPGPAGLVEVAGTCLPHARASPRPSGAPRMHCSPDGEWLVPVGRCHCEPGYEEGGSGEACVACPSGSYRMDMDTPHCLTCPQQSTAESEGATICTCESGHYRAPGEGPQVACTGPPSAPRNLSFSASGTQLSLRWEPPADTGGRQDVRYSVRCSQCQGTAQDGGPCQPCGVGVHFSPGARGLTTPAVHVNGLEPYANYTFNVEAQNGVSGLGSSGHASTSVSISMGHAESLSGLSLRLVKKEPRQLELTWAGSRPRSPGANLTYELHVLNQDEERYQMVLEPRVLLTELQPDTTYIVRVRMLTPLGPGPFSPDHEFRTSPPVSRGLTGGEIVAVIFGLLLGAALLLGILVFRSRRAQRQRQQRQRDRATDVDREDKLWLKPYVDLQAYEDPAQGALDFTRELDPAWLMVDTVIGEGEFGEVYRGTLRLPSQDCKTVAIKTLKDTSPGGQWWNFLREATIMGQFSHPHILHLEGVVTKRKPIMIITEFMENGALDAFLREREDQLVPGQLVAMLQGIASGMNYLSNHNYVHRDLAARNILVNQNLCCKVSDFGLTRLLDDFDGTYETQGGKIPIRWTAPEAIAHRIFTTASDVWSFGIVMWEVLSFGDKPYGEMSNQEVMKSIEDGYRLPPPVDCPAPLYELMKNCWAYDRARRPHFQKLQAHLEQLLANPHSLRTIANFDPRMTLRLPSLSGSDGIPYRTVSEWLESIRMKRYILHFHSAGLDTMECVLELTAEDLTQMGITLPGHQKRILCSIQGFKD
Outline: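 In vitro ATP-site competition binding assay, part of profiling against a diverse panel of 128 kinases. Each compound was tested at a single concentration of 10 µM. Kinome selectivity was summarized as S15 selectivity scores.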

[2] = molecular target: Dual specificity mitogen-activated protein kinase kinase 2 (Homo sapiens) (UniProt P36507); experiment: Competitive binding affinity to MEK2 (unknown origin) at 10 uM in presence of ATP relative to control
Dual specificity mitogen-activated protein kinase kinase 2 (Homo sapiens), sequence (P36507 whole entry): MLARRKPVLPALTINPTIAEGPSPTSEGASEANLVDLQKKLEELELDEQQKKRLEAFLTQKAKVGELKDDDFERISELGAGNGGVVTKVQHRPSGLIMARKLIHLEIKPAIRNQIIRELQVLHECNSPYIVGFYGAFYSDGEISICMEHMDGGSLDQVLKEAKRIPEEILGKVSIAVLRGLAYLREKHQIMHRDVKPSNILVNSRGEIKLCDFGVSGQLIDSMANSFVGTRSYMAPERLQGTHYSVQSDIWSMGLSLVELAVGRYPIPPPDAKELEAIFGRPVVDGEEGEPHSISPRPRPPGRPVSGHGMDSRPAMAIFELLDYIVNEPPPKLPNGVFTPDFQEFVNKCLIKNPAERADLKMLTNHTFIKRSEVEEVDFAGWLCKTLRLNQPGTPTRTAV

[3] = molecular target: MAP kinase-interacting serine/threonine-protein kinase 1 (Homo sapiens, UniProt Q9BUB5); experiment: Competitive binding affinity to MKNK1 (unknown origin) at 10 uM in presence of ATP relative to control
MAP kinase-interacting serine/threonine-protein kinase 1, sequence (Q9BUB5 whole entry, looked up, the tested form may be a part): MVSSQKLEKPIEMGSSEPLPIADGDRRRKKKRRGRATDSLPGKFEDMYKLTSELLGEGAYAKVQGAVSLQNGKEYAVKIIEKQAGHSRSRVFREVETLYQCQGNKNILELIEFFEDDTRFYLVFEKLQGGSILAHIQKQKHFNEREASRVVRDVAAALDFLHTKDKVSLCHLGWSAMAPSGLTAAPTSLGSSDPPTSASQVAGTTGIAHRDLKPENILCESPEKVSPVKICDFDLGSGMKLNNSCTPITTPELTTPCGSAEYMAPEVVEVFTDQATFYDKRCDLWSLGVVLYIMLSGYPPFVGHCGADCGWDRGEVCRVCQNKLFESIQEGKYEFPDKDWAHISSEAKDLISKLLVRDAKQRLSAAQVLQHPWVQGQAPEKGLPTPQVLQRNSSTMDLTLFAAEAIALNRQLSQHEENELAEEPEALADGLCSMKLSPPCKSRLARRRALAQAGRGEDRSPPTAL

[4] = tested on: eIF-2-alpha kinase GCN2 (Homo sapiens), Q9P2K8 [S808G]; experiment: Competitive binding affinity to GCN2 kinase domain 2 S808G mutant (unknown origin) at 10 uM in presence of ATP relative to control
eIF-2-alpha kinase GCN2 (Homo sapiens), Q9P2K8 [S808G], sequence (Q9P2K8 whole entry S808G, the tested form may be a part): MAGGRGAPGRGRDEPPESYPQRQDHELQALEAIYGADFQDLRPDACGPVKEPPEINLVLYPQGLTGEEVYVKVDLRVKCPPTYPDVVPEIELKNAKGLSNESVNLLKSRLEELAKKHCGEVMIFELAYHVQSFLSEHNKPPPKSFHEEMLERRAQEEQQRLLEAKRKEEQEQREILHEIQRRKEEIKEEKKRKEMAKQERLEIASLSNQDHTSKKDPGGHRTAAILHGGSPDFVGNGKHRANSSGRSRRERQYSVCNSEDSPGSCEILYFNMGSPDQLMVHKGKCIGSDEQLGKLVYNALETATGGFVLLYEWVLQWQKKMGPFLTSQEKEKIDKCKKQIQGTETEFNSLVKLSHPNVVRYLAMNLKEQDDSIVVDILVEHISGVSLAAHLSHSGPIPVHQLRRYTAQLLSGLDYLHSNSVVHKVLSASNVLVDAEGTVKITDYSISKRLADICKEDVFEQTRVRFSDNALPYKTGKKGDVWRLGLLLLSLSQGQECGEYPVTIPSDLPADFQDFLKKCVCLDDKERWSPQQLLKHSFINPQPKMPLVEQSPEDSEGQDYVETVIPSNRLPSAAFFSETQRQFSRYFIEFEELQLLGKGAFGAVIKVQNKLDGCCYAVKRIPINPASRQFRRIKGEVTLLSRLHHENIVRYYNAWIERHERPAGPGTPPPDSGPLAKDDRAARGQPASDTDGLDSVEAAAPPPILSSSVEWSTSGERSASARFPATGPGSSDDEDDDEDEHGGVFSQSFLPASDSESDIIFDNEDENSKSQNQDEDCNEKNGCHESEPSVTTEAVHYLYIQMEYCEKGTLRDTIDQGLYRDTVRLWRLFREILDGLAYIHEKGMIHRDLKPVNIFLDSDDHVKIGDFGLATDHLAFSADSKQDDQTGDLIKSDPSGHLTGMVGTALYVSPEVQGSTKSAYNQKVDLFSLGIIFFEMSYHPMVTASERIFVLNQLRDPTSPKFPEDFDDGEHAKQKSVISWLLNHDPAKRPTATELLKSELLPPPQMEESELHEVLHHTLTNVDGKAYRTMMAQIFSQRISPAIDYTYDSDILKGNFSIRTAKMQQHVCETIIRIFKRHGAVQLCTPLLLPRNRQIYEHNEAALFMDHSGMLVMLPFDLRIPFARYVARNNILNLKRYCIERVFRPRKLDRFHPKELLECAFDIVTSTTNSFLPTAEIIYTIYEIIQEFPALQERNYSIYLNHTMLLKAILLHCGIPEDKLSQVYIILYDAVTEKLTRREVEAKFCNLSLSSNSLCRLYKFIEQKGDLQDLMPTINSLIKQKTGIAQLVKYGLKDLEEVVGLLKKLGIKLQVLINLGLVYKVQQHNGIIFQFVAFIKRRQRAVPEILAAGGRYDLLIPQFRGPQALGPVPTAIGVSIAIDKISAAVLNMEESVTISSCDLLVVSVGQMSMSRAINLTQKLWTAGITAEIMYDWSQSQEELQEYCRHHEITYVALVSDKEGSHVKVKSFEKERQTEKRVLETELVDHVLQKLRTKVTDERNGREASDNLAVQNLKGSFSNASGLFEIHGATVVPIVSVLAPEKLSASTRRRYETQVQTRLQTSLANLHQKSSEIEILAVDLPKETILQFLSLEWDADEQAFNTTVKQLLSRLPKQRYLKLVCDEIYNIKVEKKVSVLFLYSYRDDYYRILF
Outline: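 In vitro ATP-site competition binding format, run as one member of a diverse 128-kinase profiling panel. Each compound was tested at a single concentration across the whole panel.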

[5] = molecular target: Protein kinase C delta type (Homo sapiens) (UniProt Q05655); experiment: Competitive binding affinity to PRKCD (unknown origin) at 10 uM in presence of ATP relative to control
Protein kinase C delta type (Homo sapiens), sequence (Q05655 whole entry, looked up): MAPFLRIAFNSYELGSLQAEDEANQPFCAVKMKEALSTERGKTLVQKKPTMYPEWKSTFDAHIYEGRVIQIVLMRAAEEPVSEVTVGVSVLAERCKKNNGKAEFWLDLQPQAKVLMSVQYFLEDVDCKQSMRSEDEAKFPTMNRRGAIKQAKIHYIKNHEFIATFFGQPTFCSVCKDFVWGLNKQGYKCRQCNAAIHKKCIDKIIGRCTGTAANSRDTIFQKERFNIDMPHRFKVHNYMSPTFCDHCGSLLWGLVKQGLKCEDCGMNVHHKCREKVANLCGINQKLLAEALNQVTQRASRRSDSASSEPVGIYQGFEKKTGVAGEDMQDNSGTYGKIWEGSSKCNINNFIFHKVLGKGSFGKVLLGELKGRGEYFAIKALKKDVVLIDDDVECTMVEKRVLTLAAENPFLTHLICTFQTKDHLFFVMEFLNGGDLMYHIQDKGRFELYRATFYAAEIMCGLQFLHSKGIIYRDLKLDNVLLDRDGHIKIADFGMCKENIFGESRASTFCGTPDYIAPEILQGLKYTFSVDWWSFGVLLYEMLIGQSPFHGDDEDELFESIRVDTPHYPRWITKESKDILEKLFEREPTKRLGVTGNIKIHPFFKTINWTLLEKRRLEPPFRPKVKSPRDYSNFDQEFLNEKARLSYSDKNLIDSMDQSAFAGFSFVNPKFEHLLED

[6] = molecular target: T2, Tyrosine-protein kinase Mer (Homo sapiens) (UniProt Q12866); experiment: Competitive binding affinity to MERTK (unknown origin) at 10 uM in presence of ATP relative to control
T2 sequence (whole entry): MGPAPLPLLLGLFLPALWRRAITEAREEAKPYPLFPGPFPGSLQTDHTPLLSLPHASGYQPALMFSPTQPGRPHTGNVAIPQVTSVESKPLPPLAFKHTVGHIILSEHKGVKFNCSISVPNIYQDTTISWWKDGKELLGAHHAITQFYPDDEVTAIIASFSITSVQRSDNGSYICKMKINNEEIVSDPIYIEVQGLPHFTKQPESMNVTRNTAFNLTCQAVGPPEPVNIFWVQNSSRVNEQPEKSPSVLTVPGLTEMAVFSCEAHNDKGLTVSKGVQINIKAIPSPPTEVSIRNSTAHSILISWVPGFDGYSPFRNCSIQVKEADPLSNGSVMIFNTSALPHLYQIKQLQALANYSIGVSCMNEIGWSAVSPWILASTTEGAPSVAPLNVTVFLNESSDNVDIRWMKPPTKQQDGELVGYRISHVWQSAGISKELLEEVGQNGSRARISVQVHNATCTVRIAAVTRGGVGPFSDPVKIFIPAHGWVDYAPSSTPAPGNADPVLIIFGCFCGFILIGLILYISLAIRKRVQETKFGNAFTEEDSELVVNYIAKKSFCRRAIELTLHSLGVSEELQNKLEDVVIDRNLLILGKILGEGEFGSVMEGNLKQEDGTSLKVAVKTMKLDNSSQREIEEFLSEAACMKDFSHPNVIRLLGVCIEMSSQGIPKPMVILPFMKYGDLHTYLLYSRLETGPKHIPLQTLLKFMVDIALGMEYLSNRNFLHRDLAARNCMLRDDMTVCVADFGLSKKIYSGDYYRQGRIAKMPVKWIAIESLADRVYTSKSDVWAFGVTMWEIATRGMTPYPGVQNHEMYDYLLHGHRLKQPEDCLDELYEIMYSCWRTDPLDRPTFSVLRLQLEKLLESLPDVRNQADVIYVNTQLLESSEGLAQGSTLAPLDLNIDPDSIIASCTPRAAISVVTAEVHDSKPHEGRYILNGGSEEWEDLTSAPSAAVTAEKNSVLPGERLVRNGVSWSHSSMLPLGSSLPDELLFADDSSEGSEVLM
Outline: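 In vitro ATP-site competition binding assay across a diverse panel of 128 kinases, with compound tested at a single concentration. Kinase selectivity scores (S15) were calculated from the panel profiles.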

[7] = molecular target: T3, Dual specificity mitogen-activated protein kinase kinase 4 (Homo sapiens) (UniProt P45985); experiment: Competitive binding affinity to MEK4 (unknown origin) at 10 uM in presence of ATP relative to control
T3 sequence (whole entry): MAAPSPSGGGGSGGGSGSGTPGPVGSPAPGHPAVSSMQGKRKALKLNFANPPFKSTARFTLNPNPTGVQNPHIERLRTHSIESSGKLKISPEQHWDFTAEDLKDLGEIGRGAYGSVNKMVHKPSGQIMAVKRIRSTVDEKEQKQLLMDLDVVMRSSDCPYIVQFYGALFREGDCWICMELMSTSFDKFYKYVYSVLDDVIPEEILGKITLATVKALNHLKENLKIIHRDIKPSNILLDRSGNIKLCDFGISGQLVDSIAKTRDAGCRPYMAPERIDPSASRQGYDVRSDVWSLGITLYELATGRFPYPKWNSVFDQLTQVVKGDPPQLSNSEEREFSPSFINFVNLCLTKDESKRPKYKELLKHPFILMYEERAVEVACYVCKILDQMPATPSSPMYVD

Compound | inhibition [1] | inhibition [2] | inhibition [3] | inhibition [4] | inhibition [5] | inhibition [6] | inhibition [7]
O[C@H]1CC[C@H](Nc2nccc(-n3ncc4ccccc43)n2)CC1 | < 50% | < 50% | 70% | 100% | < 50% | 92% | 99%
O[C@H]1CC[C@H](Nc2nccc(-c3n[nH]c4ccccc34)n2)CC1 | < 50% |  |  | 100% |  | 100% | 
O[C@H]1CC[C@H](Nc2nccc(-n3nnc4ccccc43)n2)CC1 | < 50% | < 50% | 97% | 99% | < 50% | < 50% | 99%

Continued, values first:

inhibition [1] | inhibition [2] | inhibition [3] | inhibition [4] | inhibition [5] | inhibition [6] | inhibition [7] | Compound
< 50% | < 50% | < 50% | 83% | < 50% | < 50% | 97% | O[C@H]1CC[C@H](Nc2nccc(-n3ccc4ccccc43)n2)CC1
 |  | > 85% | > 85% |  |  | > 85% | CS(=O)(=O)CCCOc1cccc2c1ccn2-c1ccnc(N[C@H]2CC[C@H](C(=O)N3CCC(O)CC3)CC2)n1
